Measurements of several laboratories.
Oprd1: Delta-type opioid receptor (Oprd1, Rattus norvegicus, UniProt P33533)
CTSB: Cathepsin B (CTSB, Homo sapiens, UniProt P07858)

Structure (SMILES) | target | assay | setting | endpoint | value
CC[C@@H](C)[C@@H]1CN([C@@H](CC2CCCCC2)CN2CCC[C@H]2CN2CCNC[C@@H]2CO)CCN1CCc1ccc(Cl)c(Cl)c1 | Oprd1 | ligand displacement, radioligand | 0.5 µM, 2 h, pH 7.5, cell membranes | remaining binding | 94%
COc1ncccc1-c1cnn2ccc(N3CCN(C(=O)OC(C)C)CC3)nc12 | Mitogen-activated protein kinase kinase kinase kinase 1 (MAP4K1, Homo sapiens, UniProt Q92918) | binding, competition with immobilised ligand | 1 µM | remaining binding | 80%
C#Cc1n[nH]c2c(-c3cn(C(C)c4ccccn4)c(=O)[nH]c3=O)cc(F)cc12 (centres unmarked) | Cyclin-dependent kinase 2, with cyclin E1 (CDK2, Homo sapiens, UniProt P24941) | enzyme activity, inhibitor | 1 µM | inhibition | -13.7%
CC(C)C[C@H](NC(=O)[C@H]1O[C@@H]1C(=O)O)C(=O)NCCCCN=C(N)N | CTSB | enzyme activity, inhibitor | 50 nM | inhibition | 97%
CC(C)N1CCC[C@H]1CNC(=O)c1cn(C2CCCC2)c(=O)c2c1c1ccccc1n2C | Platelet-activating factor receptor (PTAFR, Homo sapiens, UniProt P25105) | ligand displacement, radioligand | 10 µM | inhibition | 7%
CCOC(=O)c1ccc(OC(=O)CCCCCNC(=N)N)cc1 | CTSB | enzyme activity, inhibitor | 10 µM | inhibition | 0%
Nc1ncc(-c2nc(N3CCOCC3)nc(N3CCOCC3)n2)c(C(F)F)n1 | Mitogen-activated protein kinase 6 (MAPK6, Homo sapiens, UniProt Q16659) | binding, competition with immobilised ligand | 10 µM | remaining binding | 88%
C#Cc1n[nH]c2c(-c3cn([C@@H](C)c4ccccc4)c(=O)[nH]c3=O)cc(F)cc12 | Tyrosine-protein kinase ZAP-70 (ZAP70, Homo sapiens, UniProt P43403) | enzyme activity, inhibitor | 0.1 µM | inhibition | 2%
C[C@@H](O)[C@@H]1CN([C@H](Cc2ccc3ccccc3c2)CN2CCC[C@H]2CN2CCNC[C@@H]2Cc2ccc3ccccc3c2)CCN1CCC12CC3CC(CC(C3)C1)C2 | Oprd1 | ligand displacement, radioligand | 0.5 µM, 2 h, pH 7.5, cell membranes | remaining binding | 100%
CN1CCN(c2ccc(Nc3nccc(-c4cccc([N+](=O)[O-])c4)n3)cc2C(F)(F)F)CC1 | Cyclin-dependent kinase 2 homolog (CRK2, Plasmodium falciparum, UniProt P61075) | cell-free assay | 10 µM | remaining signal | 93%
CC[C@H](NC(=O)OCc1ccccc1)C(=O)N[C@H](C(=O)N[C@@H](CC(C)C)C(=O)N(C)N(C#N)CCC(N)=O)C(C)(C)C | CTSB | enzyme activity, inhibitor |  | kon | 8400 M⁻¹ s⁻¹
Oc1ccc(C[C@@H]2CN([C@H](Cc3ccc4ccccc4c3)CN3CCC[C@H]3CN3CCNC[C@@H]3Cc3ccc4ccccc4c3)CCN2CCC23CC4CC(CC(C4)C2)C3)cc1 | Oprd1 | ligand displacement, radioligand | 0.5 µM, 2 h, pH 7.5, cell membranes | remaining binding | 94.4%
COc1cc(Cl)c(C(=O)N[C@@H](CN[C@H]2CC[C@@H](N)CC2)Cc2ccc(C#N)cc2)cc1-c1ccc(CN[C@H](C)c2ccc(C)cc2)o1 | MAP kinase-activated protein kinase 3 (MAPKAPK3, Homo sapiens, UniProt Q16644) | enzyme activity, inhibitor | 1 µM | remaining activity | 107%
CCN(CC)CCCC[C@H](NC(=O)[C@H](CC(C)C)NC(=O)[C@H](C)NC(=O)[C@H](Cc1ccccc1)NC(=O)c1ccc(C(C)(C)C)cc1)C(=O)N[C@@H](CO)C(=O)OC | Bromodomain-containing protein 7 (BRD7, Homo sapiens, UniProt Q9NPI1) | thermal stability, DSF | 25 µM | ΔTm | 0.08 °C
Cc1nn(C)cc1-c1nc2c(N3CCN(Cc4ccc(Cl)cc4)CC3)c(Cl)cnc2[nH]1 | Myosin light chain kinase family member 4 (MYLK4, Homo sapiens, UniProt Q86YV6) | binding, competition with immobilised ligand | 1 µM | remaining binding | 94%
C[C@@H](O)[C@@H]1CN([C@H](Cc2ccc3ccccc3c2)CN2CCC[C@H]2CN2CCNC[C@@H]2Cc2ccc3ccccc3c2)CCN1CCc1ccc(Cl)c(Cl)c1 | Oprd1 | ligand displacement, radioligand | 0.5 µM, 2 h, pH 7.5, cell membranes | remaining binding | 105%
CN(C)C(=O)COC(=O)Cc1ccc(OC(=O)c2ccc(NC(=N)N)cc2)cc1 | Ubiquitin carboxyl-terminal hydrolase 14 (USP14, Homo sapiens, UniProt P54578) | enzyme activity, inhibitor | 10 µM | inhibition | 0%
